The test system of assay [1] is Staphylococcus aureus. Kind of assay: Antimicrobial activity against Staphylococcus aureus. Type of assay: functional.
The nature of assay [2]: microbe, parasite or virus in culture. The conditions noted are these: Mycobacterium avium, 104. Type of assay: functional, Mycobacterium avium subsp. hominissuis.
A short description of assay [3]: microbe, parasite or virus in culture. The note with it: Mycobacterium tuberculosis variant bovis BCG. Type of assay: functional, Mycobacterium bovis BCG str. Tokyo 172.
Assay [4] concerns Mycobacterium tuberculosis. Kind of assay: Antimycobacterial activity against Mycobacterium tuberculosis H37Rv. Type of assay: functional.
Assay [5] relates to Mycobacterium avium. Kind of assay: microbe, parasite or virus in culture. Type of assay: functional, Mycobacterium avium subsp. avium ATCC 25291. The conditions noted are these: ATCC 2529.
In assay [6] the test system is Escherichia coli. Kind of assay: Antimicrobial activity against Escherichia coli DH5alpha. Type of assay: functional. The conditions noted are these: DH5[alpha].
In assay [7] the test system is Staphylococcus aureus. Kind of assay: microbe, parasite or virus in culture. Type of assay: functional. The conditions noted are these: 873.
The subject of assay [8] is Enterococcus faecalis. Put plainly: Antimicrobial activity against AGs-resistant Enterococcus faecalis ATCC 19434. Type of assay: functional.
In assay [9] the test system is Staphylococcus aureus. Kind of assay: Antimicrobial activity against drug-sensitive Staphylococcus aureus 209PJC-1. Type of assay: functional.
Assay [10] concerns Staphylococcus aureus. Put plainly: Antimicrobial activity against drug-sensitive Staphylococcus aureus RN4220. Type of assay: functional.
Assay [11] has as its system Escherichia coli. Kind of assay: Antimicrobial activity against drug-sensitive Escherichia coli JM109. Type of assay: functional.
The subject of assay [12] is Enterococcus faecalis. Put plainly: Antimicrobial activity against AGs-resistant Enterococcus faecalis ATCC 19433. Type of assay: functional.
The subject of assay [13] is Pseudomonas aeruginosa. Put plainly: Antibacterial activity against drug-sensitive Pseudomonas aeruginosa PAO1. Type of assay: functional.
Assay [14] concerns Staphylococcus aureus. Put plainly: Antimicrobial activity against methicillin-resistant Staphylococcus aureus MF490. Type of assay: functional.
Assay [15] deals with Klebsiella pneumoniae. Kind of assay: Antibacterial activity against […] Klebsiella pneumoniae ATCC BAA-1705. Type of assay: functional.
Assay [16] has as its system Mycobacterium tuberculosis. Put plainly: Antimycobacterial activity against drug-sensitive Mycobacterium tuberculosis isolate 4. Type of assay: functional. The essentials: (§1)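 MIC by broth dilution in Middlebrook 7H9 broth supplemented with albumin, dextrose and catalase.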
The subject of assay [17] is Mycobacterium tuberculosis. Put plainly: Antimycobacterial activity against drug-sensitive Mycobacterium tuberculosis isolate 19. Type of assay: functional. The essentials: as §1
For assay [18], the system named is Mycobacterium tuberculosis. Kind of assay: Antimycobacterial activity against drug-sensitive Mycobacterium tuberculosis isolate 9. Type of assay: functional. The essentials: as §1
In assay [19] the test system is Mycobacterium tuberculosis. Kind of assay: Antimycobacterial activity against drug-sensitive Mycobacterium tuberculosis isolate 7. Type of assay: functional. The essentials:
as §1

Assay [20] has as its system Mycobacterium tuberculosis. Kind of assay: Antimycobacterial activity against drug-sensitive Mycobacterium tuberculosis isolate 17. Type of assay: functional. The essentials: as §1
The subject of assay [21] is Mycobacterium tuberculosis. Kind of assay: Antimycobacterial activity against drug-sensitive Mycobacterium tuberculosis isolate 13. Type of assay: functional. The essentials:
as §1

Assay [22] has as its system Mycobacterium tuberculosis. Kind of assay: Antimycobacterial activity against drug-sensitive Mycobacterium tuberculosis isolate 12. Type of assay: functional. The essentials: as §1
Assay [23] relates to Mycobacterium tuberculosis. Put plainly: Antimycobacterial activity against drug-sensitive Mycobacterium tuberculosis isolate 5. Type of assay: functional. The essentials: as §1
Assay [24] deals with Mycobacterium tuberculosis. Put plainly: Antimycobacterial activity against drug-sensitive Mycobacterium tuberculosis isolate 6. Type of assay: functional. The essentials: as §1
Assay [25] deals with Mycobacterium tuberculosis. Kind of assay: Antimycobacterial activity against drug-sensitive Mycobacterium tuberculosis isolate 14. Type of assay: functional. The essentials: as §1
For assay [26], the system named is Mycobacterium tuberculosis. Put plainly: Antimycobacterial activity against drug-sensitive Mycobacterium tuberculosis isolate 1. Type of assay: functional.
Assay [27] concerns Mycobacterium tuberculosis. Put plainly: Antimycobacterial activity against drug-sensitive Mycobacterium tuberculosis isolate 15. Type of assay: functional. The essentials:
as §1

In assay [28] the test system is Mycobacterium tuberculosis. Put plainly: Antimycobacterial activity against drug-sensitive Mycobacterium tuberculosis isolate 8. Type of assay: functional. The essentials:
as §1

In assay [29] the test system is Mycobacterium tuberculosis. Put plainly: Antimycobacterial activity against drug-sensitive Mycobacterium tuberculosis isolate 16. Type of assay: functional. The essentials: as §1
Assay [30] has as its system Mycobacterium tuberculosis. Kind of assay: Antimycobacterial activity against drug-sensitive Mycobacterium tuberculosis isolate 20. Type of assay: functional. The essentials:
as §1

The subject of assay [31] is Mycobacterium tuberculosis. Put plainly: Antimycobacterial activity against drug-sensitive Mycobacterium tuberculosis isolate 3. Type of assay: functional. The essentials:
as §1

In assay [32] the test system is Mycobacterium tuberculosis. Kind of assay: Antimycobacterial activity against drug-sensitive Mycobacterium tuberculosis isolate 2. Type of assay: functional. The essentials:
as §1

The subject of assay [33] is Mycobacterium tuberculosis. Kind of assay: Antimycobacterial activity against drug-sensitive Mycobacterium tuberculosis isolate 11. Type of assay: functional. The essentials:
as §1

In assay [34] the test system is Mycobacterium tuberculosis. Kind of assay: Antimycobacterial activity against drug-sensitive Mycobacterium tuberculosis isolate 10. Type of assay: functional. The essentials: as §1
Assay [35] deals with Mycobacterium tuberculosis. Kind of assay: Antimycobacterial activity against drug-sensitive Mycobacterium tuberculosis isolate 18. Type of assay: functional. The essentials: as §1

In brackets after ≈: the same amount, converted by molar mass.

Consider `O=C(O)c1cn(C2CC2)c2cc(N3CCNCC3)c(F)cc2c1=O` [CIPROFLOXACIN], for which the MIC in assay [1] was 0.2 µg/mL (≈ 0.604 µM); in [2] it was 0.39 µg/mL (≈ 1.18 µM); in assay [3] it was 0.1 µg/mL (≈ 0.302 µM); in assay [4], 0.39 µg/mL (≈ 1.18 µM); in assay [5], 1.56 µg/mL (≈ 4.71 µM).

Turning to `CN[C@@H]1[C@H](O[C@H]2[C@H](O[C@H]3[C@H](O)[C@@H](O)[C@H](N=C(N)N)[C@@H](O)[C@@H]3N=C(N)N)O[C@@H](C)[C@]2(O)C=O)O[C@@H](CO)[C@H](O)[C@H]1O` [STREPTOMYCIN], the MIC is 50 µg/mL (≈ 86 µM) in [1]; 1.56 µg/mL (≈ 2.68 µM) in [2]; 0.2 µg/mL (≈ 0.344 µM) in assay [3]; 50 µg/mL (≈ 86 µM) in [6]; 0.39 µg/mL (≈ 0.671 µM) in assay [4]; more than 100 µg/mL in assay [7]. Further, the MIC in assay [5] was determined as 3.13 µg/mL (≈ 5.38 µM).

In the case of `C[C@@H](O)[C@H]1C(=O)N2C(C(=O)O)=C(SCCNC=N)C[C@H]12` [IMIPENEM ANHYDROUS], the MIC in assay [1] came to 0.1 µg/mL (≈ 0.334 µM); in assay [3], 3.13 µg/mL (≈ 10.5 µM); in [6], 0.1 µg/mL (≈ 0.334 µM); in assay [4], 3.13 µg/mL (≈ 10.5 µM); in assay [7], 0.1 µg/mL (≈ 0.334 µM).

Turning to `NCC[C@H](O)C(=O)N[C@@H]1C[C@H](N)[C@@H](O[C@H]2O[C@H](CN)[C@@H](O)[C@H](O)[C@H]2O)[C@H](O)[C@H]1O[C@H]1O[C@H](CO)[C@@H](O)[C@H](N)[C@H]1O` [AMIKACIN], the MIC in [8] is 32 µg/mL (≈ 54.6 µM); in assay [9] it was 0.5 µg/mL (≈ 0.854 µM); in assay [10], 4 µg/mL (≈ 6.83 µM); in assay [11], 0.5 µg/mL (≈ 0.854 µM); in [12], more than 128 µg/mL; in [13], 2 µg/mL (≈ 3.42 µM). Also, the values for the MIC in [14] and in assay [15] were more than 128 µg/mL and 32 µg/mL (≈ 54.6 µM), respectively.

In turn, `CN(C)C(=S)S[C@@H]1O[C@H](CO)[C@@H](O)[C@H](O)[C@H]1NC(=O)c1ccccc1` showed an MIC in [4] of 100 µg/mL (≈ 259 µM).

`CC1(C)S[C@@H]2[C@H](NC(=O)Cc3ccccc3)C(=O)N2[C@H]1C(=O)O` [PENICILLIN G]: the MIC is 31.3 µg/mL (≈ 93.6 µM) in [1]; 500 µg/mL (≈ 1500 µM) in assay [3]; 25 µg/mL (≈ 74.8 µM) in [6]; 500 µg/mL (≈ 1500 µM) in assay [4]; more than 500 µg/mL in [7].

On to `CCCCCCCCCCCCCCCCCC(=O)N[C@@H]1[C@@H](O)[C@H](O)[C@@H](CO)O[C@H]1SC(=S)N(C)C`, for which the MIC in assay [4] worked out at 100 µg/mL (≈ 182 µM).

For `CCC(=O)N[C@@H]1[C@@H](O)[C@H](O)[C@@H](CO)O[C@H]1SC(=S)N(C)C`, the MIC in assay [4] stood at 50 µg/mL (≈ 148 µM).

In the case of `CC(=O)N[C@@H]1[C@@H](O)[C@H](O)[C@@H](CO)O[C@H]1O` [N-ACETYLGLUCOSAMINE], the MIC in assay [1], in assay [2], in assay [3], in assay [6], in assay [4] and in [7] was more than 100 µg/mL in each case. The molecule also gave an MIC in assay [5] of more than 100 µg/mL.

In [4], `CN(C)C(=S)S[C@@H]1O[C@H](CO)[C@@H](O)[C@H](O)[C@H]1N` displayed an MIC of 50 µg/mL (≈ 177 µM).

Turning to `CC(=O)N[C@@H]1[C@@H](O)[C@H](O)[C@@H](CO)O[C@H]1SC(=S)N1CCCC1`, the MIC in [16] is 6.25 µg/mL (≈ 17.8 µM); in assay [17] it was 6.25 µg/mL (≈ 17.8 µM); in assay [18] it was 6.25 µg/mL (≈ 17.8 µM); in assay [19] it was 12.5 µg/mL (≈ 35.7 µM); in [8], more than 128 µg/mL; in [1] it was more than 100 µg/mL. Besides, the MIC in assay [9] is more than 128 µg/mL; in [2] it was 100 µg/mL (≈ 285 µM); in assay [3] it was 12.5 µg/mL (≈ 35.7 µM); in assay [20], 6.25 µg/mL (≈ 17.8 µM); in assay [6], more than 100 µg/mL; in assay [21], 12.5 µg/mL (≈ 35.7 µM). In addition, the MIC is 6.25 µg/mL (≈ 17.8 µM) in assay [22]; 6.25 µg/mL (≈ 17.8 µM) in [23]; 6.25 µg/mL (≈ 17.8 µM) in assay [24]; 6.25 µg/mL (≈ 17.8 µM) in assay [25]; 6.25 µg/mL (≈ 17.8 µM) in [26]; more than 128 µg/mL in assay [10]. In addition, the MIC was 6.25 µg/mL (≈ 17.8 µM) in [27]; more than 128 µg/mL in assay [11]; 12.5 µg/mL (≈ 35.7 µM) in [28]; 6.25 µg/mL (≈ 17.8 µM) in assay [29]; 12.5 µg/mL (≈ 35.7 µM) in [30]; more than 128 µg/mL in assay [12]. In addition, the MIC was more than 128 µg/mL in [13]; 6.25 µg/mL (≈ 17.8 µM) in [31]; more than 128 µg/mL in assay [14]; 6.25 µg/mL (≈ 17.8 µM) in assay [4]; more than 100 µg/mL in assay [7]; more than 128 µg/mL in [15]. Further, the MIC in [32] came out at 6.25 µg/mL (≈ 17.8 µM); in assay [33], 6.25 µg/mL (≈ 17.8 µM); in [34], 6.25 µg/mL (≈ 17.8 µM); in assay [5] it was 50 µg/mL (≈ 143 µM); in assay [35], 6.25 µg/mL (≈ 17.8 µM).

The values above are taken from ChEMBL document CHEMBL1667806, “Synthesis and evaluation of anti-tubercular activity of new dithiocarbamate sugar derivatives” (2011).
